Data published in ChEMBL document CHEMBL2086252, “Syntheses and evaluation of anticonvulsant activity of novel branched alkyl carbamates” (J Med Chem, 2012).
Calls of active or inactive are those of the source. The calls are words filed in the database; no cut-off is given here.

Legend:
[1] = Neurotoxicity in po dosed Sprague-Dawley albino rat assessed as minimal motor impairment by rotarod test; assay type: toxicity, organism-based; details: in vivo
Outline: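 Rats dosed orally; 4 rats per time point after dosing. Neurotoxicity was scored as motor impairment or sedation and reported as number of animals affected over number tested.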

[2] = tested on: Rattus norvegicus; assay: Anticonvulsant activity in po dosed Sprague-Dawley albino rat assessed as protection against subcutaneous metrazol-induced seizures; assay type: functional
Outline: (§1)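 Quantitative testing: rats dosed orally or ip in MES and scMet tests, and mice dosed ip, including the 6 Hz (32 mA) psychomotor seizure test. ED50 and TD50 were reported in mg/kg with ranges in parentheses. Protective index was calculated as TD50/ED50.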

[3] = tested on: Mus musculus; assay: Neurotoxicity in albino CF1 mouse assessed as minimal motor impairment at 100 mg/kg, ip after 4 hrs by rotarod test; assay type: toxicity, organism-based; design: dose 100 mg/kg, route intraperitoneal; details: in vivo
Outline: (§2)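 Mice dosed ip at 30, 100 or 300 mg/kg, then tested 0.5 h and 4 h after administration in the MES or scMet test. Protection was recorded as animals protected over animals tested. Neurotoxicity was recorded as motor impairment or sedation, as animals affected over animals tested.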

[4] = tested on: Rattus norvegicus; assay: Neurotoxicity in pilocarpine-induced status epilepticus Sprague-Dawley albino rat model assessed as minimal motor impairment at 30 mg/kg, ip after 0.5 hrs by rotarod test; assay type: toxicity, organism-based; design: dose 30 mg/kg, route intraperitoneal; details: in vivo
Outline: (§3)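 Rat pilocarpine status epilepticus model: test carbamate given at 0 or 30 min after the first observed Racine stage 3 motor seizure, which marks SE onset. Neurotoxicity was scored within the same model.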

[5] = tested on: Mus musculus; assay: Anticonvulsant activity in albino CF1 mouse assessed as protection against subcutaneous metrazol-induced seizures at 100 mg/kg, ip after 4 hrs; assay type: functional, organism-based; design: dose 100 mg/kg; outline: as §2
[6] = tested on: Mus musculus; assay: Anticonvulsant activity in albino CF1 mouse assessed as protection against subcutaneous metrazol-induced seizures at 300 mg/kg, ip after 4 hrs; assay type: functional, organism-based; design: dose 300 mg/kg; outline: as §2
[7] = tested on: Rattus norvegicus; assay: Anticonvulsant activity in Sprague-Dawley albino rat assessed as protection against maximal electroshock-induced seizures at 30 mg/kg, po after 1 hr; assay type: functional, organism-based; design: dose 30 mg/kg
Outline: (§4)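 Rats dosed orally. Anti-MES protection was scored as animals protected over animals tested at each time after dosing. Neurotoxicity was scored as motor impairment or sedation, as animals affected over animals tested.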

[8] = tested on: Rattus norvegicus; assay: Neurotoxicity in pilocarpine-induced status epilepticus Sprague-Dawley albino rat model assessed as minimal motor impairment at 30 mg/kg, ip after 4 hrs by rotarod test; assay type: toxicity, organism-based; design: dose 30 mg/kg, route intraperitoneal; details: in vivo; outline: as §3
[9] = tested on: Mus musculus; assay: Anticonvulsant activity in albino CF1 mouse assessed as protection against subcutaneous metrazol-induced seizures at 100 mg/kg, ip after 0.5 hrs; assay type: functional, organism-based; design: dose 100 mg/kg; outline: as §2
[10] = tested on: Mus musculus; assay: Anticonvulsant activity in albino CF1 mouse assessed as protection against maximal electroshock-induced seizures at 100 mg/kg, ip after 0.5 hrs; assay type: functional, organism-based; design: dose 100 mg/kg; outline: as §2
[11] = tested on: Mus musculus; assay: Anticonvulsant activity in albino CF1 mouse assessed as protection against subcutaneous metrazol-induced seizures at 30 mg/kg, ip after 4 hrs; assay type: functional, organism-based; design: dose 30 mg/kg; outline: as §2
[12] = tested on: Rattus norvegicus; assay: Anticonvulsant activity in Sprague-Dawley albino rat assessed as protection against maximal electroshock-induced seizures at 30 mg/kg, po after 2 hrs; assay type: functional, organism-based; design: dose 30 mg/kg; outline: as §4
[13] = tested on: Mus musculus; assay: Anticonvulsant activity in albino CF1 mouse assessed as protection against subcutaneous metrazol-induced seizures at 30 mg/kg, ip after 0.5 hrs; assay type: functional, organism-based; design: dose 30 mg/kg; outline: as §2
[14] = tested on: Mus musculus; assay: Anticonvulsant activity in albino CF1 mouse assessed as protection against maximal electroshock-induced seizures at 30 mg/kg, ip after 0.5 hrs; assay type: functional, organism-based; design: dose 30 mg/kg; outline: as §2
[15] = tested on: Rattus norvegicus; assay: Protective index, ratio of TD50 for po dosed Sprague-Dawley albino rat by rotarod test to ED50 for po dosed Sprague-Dawley albino rat by maximal electroshock seizures test; assay type: functional
Outline: (§5)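 Protective index calculated as TD50/ED50, with TD50 and ED50 taken from the same species and dosing route.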

[16] = tested on: Rattus norvegicus; assay: Neurotoxicity in pilocarpine-induced status epilepticus Sprague-Dawley albino rat model assessed as minimal motor impairment at 30 mg/kg, ip after 0.25 hr by rotarod test; assay type: toxicity, organism-based; design: dose 30 mg/kg, route intraperitoneal; details: in vivo; outline: as §3
[17] = tested on: Rattus norvegicus; assay: Anticonvulsant activity in Sprague-Dawley albino rat assessed as protection against pilocarpine-induced status epilepticus at 65 mg/kg, ip; assay type: functional, organism-based; design: dose 65 mg/kg
Outline: (§6)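 Pilocarpine status epilepticus model in rats. Number and severity of convulsive seizures were observed behaviourally.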

[18] = tested on: Rattus norvegicus; assay: Neurotoxicity in pilocarpine-induced status epilepticus Sprague-Dawley albino rat model assessed as minimal motor impairment at 300 mg/kg, ip after 0.25 hr by rotarod test; assay type: toxicity, organism-based; design: dose 300 mg/kg, route intraperitoneal; details: in vivo; outline: as §3
[19] = tested on: Rattus norvegicus; assay: Neurotoxicity in pilocarpine-induced status epilepticus Sprague-Dawley albino rat model assessed as minimal motor impairment at 300 mg/kg, ip after 4 hrs by rotarod test; assay type: toxicity, organism-based; design: dose 300 mg/kg, route intraperitoneal; details: in vivo; outline: as §3
[20] = tested on: Rattus norvegicus; assay: Protective index, ratio of TD50 for po dosed Sprague-Dawley albino rat by rotarod test to ED50 for po dosed Sprague-Dawley albino rat by subcutaneous metrazol seizures test; assay type: functional; outline: as §5
[21] = tested on: Rattus norvegicus; assay: Neurotoxicity in pilocarpine-induced status epilepticus Sprague-Dawley albino rat model assessed as minimal motor impairment at 300 mg/kg, ip after 1 hr by rotarod test; assay type: toxicity, organism-based; design: dose 300 mg/kg, route intraperitoneal; details: in vivo; outline: as §3
[22] = tested on: Rattus norvegicus; assay: Neurotoxicity in pilocarpine-induced status epilepticus Sprague-Dawley albino rat model assessed as minimal motor impairment at 300 mg/kg, ip after 2 hrs by rotarod test; assay type: toxicity, organism-based; design: dose 300 mg/kg, route intraperitoneal; details: in vivo; outline: as §3
[23] = tested on: Mus musculus; assay: Anticonvulsant activity in albino CF1 mouse assessed as protection against subcutaneous metrazol-induced seizures at 300 mg/kg, ip after 0.5 hrs; assay type: functional, organism-based; design: dose 300 mg/kg; outline: as §2
[24] = tested on: Rattus norvegicus; assay: Neurotoxicity in pilocarpine-induced status epilepticus Sprague-Dawley albino rat model assessed as minimal motor impairment at 30 mg/kg, ip after 2 hrs by rotarod test; assay type: toxicity, organism-based; design: dose 30 mg/kg, route intraperitoneal; details: in vivo; outline: as §3
[25] = tested on: Mus musculus; assay: Anticonvulsant activity in albino CF1 mouse assessed as protection against maximal electroshock-induced seizures at 30 mg/kg, ip after 4 hrs; assay type: functional, organism-based; design: dose 30 mg/kg; outline: as §2
[26] = tested on: Rattus norvegicus; assay: Neurotoxicity in pilocarpine-induced status epilepticus Sprague-Dawley albino rat model assessed as minimal motor impairment at 300 mg/kg, ip after 0.5 hrs by rotarod test; assay type: toxicity, organism-based; design: dose 300 mg/kg, route intraperitoneal; details: in vivo; outline: as §3
[27] = tested on: Rattus norvegicus; assay: Anticonvulsant activity in po dosed Sprague-Dawley albino rat assessed as protection against maximal electroshock-induced seizures; assay type: functional; outline: as §1
[28] = tested on: Rattus norvegicus; assay: Neurotoxicity in pilocarpine-induced status epilepticus Sprague-Dawley albino rat model assessed as minimal motor impairment at 100 mg/kg, ip after 0.25 hr by rotarod test; assay type: toxicity, organism-based; design: dose 100 mg/kg, route intraperitoneal; details: in vivo
[29] = tested on: Mus musculus; assay: Anticonvulsant activity in albino CF1 mouse assessed as protection against maximal electroshock-induced seizures at 300 mg/kg, ip after 0.5 hrs; assay type: functional, organism-based; design: dose 300 mg/kg; outline: as §2
[30] = tested on: Rattus norvegicus; assay: Neurotoxicity in Sprague-Dawley albino rat assessed as minimal motor impairment at 30 mg/kg, po by rotarod test; assay type: toxicity, organism-based; design: dose 30 mg/kg, route oral; details: in vivo; outline: as §4
[31] = tested on: Mus musculus; assay: Neurotoxicity in albino CF1 mouse assessed as minimal motor impairment at 300 mg/kg, ip after 4 hrs by rotarod test; assay type: toxicity, organism-based; design: dose 300 mg/kg, route intraperitoneal; details: in vivo; outline: as §2
[32] = tested on: Rattus norvegicus; assay: Anticonvulsant activity in Sprague-Dawley albino rat assessed as protection against maximal electroshock-induced seizures at 30 mg/kg, po after 4 hrs; assay type: functional, organism-based; design: dose 30 mg/kg; outline: as §4
[33] = tested on: Mus musculus; assay: Neurotoxicity in albino CF1 mouse assessed as minimal motor impairment at 30 mg/kg, ip after 4 hrs by rotarod test; assay type: toxicity, organism-based; design: dose 30 mg/kg, route intraperitoneal; details: in vivo; outline: as §2
[34] = tested on: Mus musculus; assay: Anticonvulsant activity in albino CF1 mouse assessed as protection against maximal electroshock-induced seizures at 100 mg/kg, ip after 4 hrs; assay type: functional, organism-based; design: dose 100 mg/kg; outline: as §2
[35] = tested on: Rattus norvegicus; assay: Neurotoxicity in pilocarpine-induced status epilepticus Sprague-Dawley albino rat model assessed as minimal motor impairment at 100 mg/kg, ip after 4 hrs by rotarod test; assay type: toxicity, organism-based; design: dose 100 mg/kg, route intraperitoneal; details: in vivo
[36] = tested on: Rattus norvegicus; assay: Neurotoxicity in pilocarpine-induced status epilepticus Sprague-Dawley albino rat model assessed as minimal motor impairment at 100 mg/kg, ip after 0.5 hrs by rotarod test; assay type: toxicity, organism-based; design: dose 100 mg/kg, route intraperitoneal; details: in vivo
[37] = tested on: Mus musculus; assay: Anticonvulsant activity in albino CF1 mouse assessed as protection against maximal electroshock-induced seizures at 300 mg/kg, ip after 4 hrs; assay type: functional, organism-based; design: dose 300 mg/kg; outline: as §2
[38] = tested on: Rattus norvegicus; assay: Neurotoxicity in pilocarpine-induced status epilepticus Sprague-Dawley albino rat model assessed as minimal motor impairment at 100 mg/kg, ip after 2 hrs by rotarod test; assay type: toxicity, organism-based; design: dose 100 mg/kg, route intraperitoneal; details: in vivo
[39] = tested on: Mus musculus; assay: Neurotoxicity in albino CF1 mouse assessed as minimal motor impairment at 30 mg/kg, ip after 0.5 hrs by rotarod test; assay type: toxicity, organism-based; design: dose 30 mg/kg, route intraperitoneal; details: in vivo; outline: as §2
[40] = tested on: Rattus norvegicus; assay: Neurotoxicity in pilocarpine-induced status epilepticus Sprague-Dawley albino rat model assessed as minimal motor impairment at 30 mg/kg, ip after 1 hr by rotarod test; assay type: toxicity, organism-based; design: dose 30 mg/kg, route intraperitoneal; details: in vivo; outline: as §3
[41] = tested on: Rattus norvegicus; assay: Anticonvulsant activity in ip dosed Sprague-Dawley albino rat assessed as protection against pilocarpine-induced status epilepticus after 0.5 hrs; assay type: functional; outline: as §6

## CCC(C)C(CC)COC(N)=O (racemic)
[1]
  TD50: 291 mg/kg
[2]
  ED50: 68 mg/kg
[3]
  Activity: Non-toxic
[4]
  Activity: Non-toxic
[5]
  Activity: inactive
[6]
  Activity: inactive
[7]
  Activity: inactive
[8]
  Activity: Toxic
[9]
  Activity: Active
[10]
  Activity: Active
[11]
  Activity: inactive
[12]
  Activity: inactive
[13]
  Activity: inactive
[14]
  Activity: inactive
[15]
  Ratio TD50/ED50: 5.5
[16]
  Activity: Non-toxic
[17]
  Activity: Active
[18]
  Activity: Toxic
[19]
  Activity: Non-toxic
[20]
  Ratio TD50/ED50: 4.3
[21]
  Activity: Toxic
[22]
  Activity: Non-toxic
[23]
  Activity: Active
[24]
  Activity: Toxic
[25]
  Activity: inactive
[26]
  Activity: Toxic
[27]
  ED50: 52 mg/kg
[28]
  Activity: Toxic
[29]
  Activity: Active
[30]
  Activity: Non-toxic
[31]
  Activity: Non-toxic
[32]
  Activity: inactive
[33]
  Activity: Non-toxic
[34]
  Activity: inactive
[35]
  Activity: Toxic
[36]
  Activity: Toxic
[37]
  Activity: inactive
[38]
  Activity: Toxic
[39]
  Activity: Non-toxic
[40]
  Activity: Non-toxic
[41]
  ED50: 96 mg/kg
  ED97: 174 mg/kg
